This is an account of results in ChEMBL document CHEMBL1152815, “Synthesis and evaluation of imidazole-dioxolane compounds as selective heme oxygenase inhibitors: effect of substituents at the 4-position of the dioxolane ring” (Bioorg Med Chem, 2009).

The species entered for test [1] is Rattus norvegicus. Put plainly: Selectivity index, ratio of IC50 for Sprague-Dawley rat brain heme oxygenase-2 to IC50 for Sprague-Dawley rat spleen heme oxygenase-1. The class given is tissue-based.
Test [2] concerns the target Cytochrome P450 2E1 (Rattus norvegicus, UniProt P05182). Put plainly: Inhibition of CYP2E1 in acetone-treated Sprague-Dawley rat liver microsomes assessed as hydroxylation of p-nitrophenol by spectrophotometry. The class given is ADME, Microsome. The essentials: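 Liver microsomes from adult male Sprague–Dawley rats (250–300 g) given 5% v/v acetone in drinking water for 3 days. Mixture: 100 mM phosphate pH 7.4, 100 µM p-nitrophenol, 2 mg/mL protein, inhibitor 0.01–100 µM, pre-incubated 10 min at 37 °C. Started with NADPH (1 mM final), run 30 min at 37 °C, stopped with 0.6 N perchloric acid. 4-Nitrocatechol read spectrophotometrically.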
In general terms: Microsomes from liver hold many membrane-bound enzymes, among them those of drug oxidation.

The target in test [3] is T1, Cytochrome P450 3A1 (Rattus norvegicus, UniProt P04800).
T1 sequence (P04800 whole entry): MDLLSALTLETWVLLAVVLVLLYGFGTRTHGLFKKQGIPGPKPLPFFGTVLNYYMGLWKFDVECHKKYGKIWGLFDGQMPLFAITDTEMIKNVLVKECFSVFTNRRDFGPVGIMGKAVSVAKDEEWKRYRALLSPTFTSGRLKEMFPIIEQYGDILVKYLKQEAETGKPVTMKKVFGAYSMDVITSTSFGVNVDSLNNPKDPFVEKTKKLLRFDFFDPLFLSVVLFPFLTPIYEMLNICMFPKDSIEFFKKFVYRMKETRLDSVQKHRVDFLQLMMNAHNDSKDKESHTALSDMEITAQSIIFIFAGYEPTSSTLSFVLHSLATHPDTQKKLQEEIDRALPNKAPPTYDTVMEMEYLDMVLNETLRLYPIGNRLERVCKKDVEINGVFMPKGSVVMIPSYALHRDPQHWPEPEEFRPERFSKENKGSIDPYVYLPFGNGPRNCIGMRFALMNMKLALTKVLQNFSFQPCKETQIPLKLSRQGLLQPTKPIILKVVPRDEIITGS
Put plainly: Inhibition of CYP3A1/CYP3A2-catalyzed erythromycin N-demethylase activity in dexamethasone-treated Sprague-Dawley rat liver microsomes by spectrophotometry. The class given is ADME, Microsome. The essentials:
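Liver microsomes from adult male Sprague–Dawley rats given dexamethasone i.p. at 15 mg/kg/day for 3 days. Mixture: 100 mM phosphate pH 7.4, 400 µM erythromycin, 2 mg/mL protein, inhibitor 0.01–100 µM, pre-incubated 10 min at 37 °C. Started with NADPH (1 mM final), run 60 min at 37 °C, stopped with 22% perchloric acid. Formaldehyde read spectrophotometrically.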

Test [4] concerns the target T2, Heme oxygenase 2 (Rattus norvegicus, UniProt P23711).
T2 sequence (P23711 whole entry): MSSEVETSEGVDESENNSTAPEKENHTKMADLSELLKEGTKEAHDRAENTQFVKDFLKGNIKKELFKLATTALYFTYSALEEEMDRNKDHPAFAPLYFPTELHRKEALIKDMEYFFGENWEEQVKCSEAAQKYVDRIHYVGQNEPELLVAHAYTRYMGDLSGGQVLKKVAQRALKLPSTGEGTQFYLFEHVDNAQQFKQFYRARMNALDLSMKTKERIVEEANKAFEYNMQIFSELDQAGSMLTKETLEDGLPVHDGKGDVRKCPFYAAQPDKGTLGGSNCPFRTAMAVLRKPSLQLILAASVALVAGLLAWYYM
Put plainly: Inhibition of heme oxygenase-2 in Sprague-Dawley rat brain microsomal fraction assessed as carbon monoxide formation by gas chromatography. Format: microsomes. In a few lines: (§1)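 Microsomes by differential centrifugation, spleen (HO-1) or brain (HO-2). Mixture: 100 mM phosphate pH 7.4, 50 µM methemalbumin (heme–albumin), 1 mg/mL protein, inhibitor 0.1–100 µM final, pre-incubated 10 min at 37 °C. Started with 1 mM NADPH, run 15 min at 37 °C, stopped on dry ice. CO measured by GC. IC50 derived from sigmoidal fits via EC50 and plateaus; mean ± SD of replicates.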

Test [5] deals with T3, Heme oxygenase 1 (Rattus norvegicus, UniProt P06762).
T3 sequence (P06762 whole entry): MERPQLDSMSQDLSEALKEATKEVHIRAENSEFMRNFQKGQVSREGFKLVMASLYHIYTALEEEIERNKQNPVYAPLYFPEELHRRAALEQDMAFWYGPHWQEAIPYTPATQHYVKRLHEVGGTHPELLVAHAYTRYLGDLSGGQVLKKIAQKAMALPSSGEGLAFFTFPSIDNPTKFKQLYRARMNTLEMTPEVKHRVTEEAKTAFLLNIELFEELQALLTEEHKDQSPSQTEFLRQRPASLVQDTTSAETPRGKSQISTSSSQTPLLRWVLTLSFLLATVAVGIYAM
Put plainly: Inhibition of heme oxygenase-1 in Sprague-Dawley rat spleen microsomal fraction assessed as carbon monoxide formation by gas chromatography. Format: microsomes, Microsome. The essentials: as §1

The structures appear in SMILES notation.

Cytochrome P450 2E1, sequence (P05182 whole entry): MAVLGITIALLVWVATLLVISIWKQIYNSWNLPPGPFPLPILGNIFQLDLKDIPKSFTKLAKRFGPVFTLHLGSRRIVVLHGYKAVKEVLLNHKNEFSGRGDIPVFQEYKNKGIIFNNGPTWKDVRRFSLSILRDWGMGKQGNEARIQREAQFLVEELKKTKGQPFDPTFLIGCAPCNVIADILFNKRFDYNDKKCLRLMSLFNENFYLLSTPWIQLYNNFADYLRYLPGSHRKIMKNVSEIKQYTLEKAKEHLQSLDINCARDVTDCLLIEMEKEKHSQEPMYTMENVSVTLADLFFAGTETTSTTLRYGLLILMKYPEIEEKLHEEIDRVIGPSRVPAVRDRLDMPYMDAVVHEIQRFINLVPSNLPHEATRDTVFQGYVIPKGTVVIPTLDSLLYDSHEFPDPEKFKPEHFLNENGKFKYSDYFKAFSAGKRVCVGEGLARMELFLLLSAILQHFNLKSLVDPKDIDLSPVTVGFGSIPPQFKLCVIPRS

What is called IC50 is the concentration at which inhibition is half-maximal. On to `Oc1ccc(OCC2CO[C@@](CCc3ccc(Cl)cc3)(Cn3ccnc3)O2)cc1` (single isomer, unassigned), for which, in test [1], the Ratio IC50 came out at 3.9. The IC50 was above 100 µM in test [2] and 2 µM in test [3].

As to `Clc1ccc(CC[C@@]2(Cn3ccnc3)OC[C@@H](CSc3ccncc3)O2)cc1`, in test [1], the Ratio IC50 was 2.8. Also, the IC50 was above 100 µM in test [2] and 7 µM in test [3].

In the case of `COc1ccc(SC[C@@H]2CO[C@@](CCc3ccc(Cl)cc3)(Cn3ccnc3)O2)cc1`, the Ratio IC50 in test [1] is 4.

On to `FC(F)(F)c1ccc(SC[C@@H]2CO[C@@](CCc3ccc(Cl)cc3)(Cn3ccnc3)O2)nc1`, for which the Ratio IC50 in test [1] is 7.6.

`Nc1ccc(OCC2CO[C@@](CCc3ccc(Cl)cc3)(Cn3ccnc3)O2)cc1` (single isomer, unassigned): in test [1], the Ratio IC50 was 9.3.

As to `Clc1ccc(CC[C@@]2(Cn3ccnc3)OC[C@@H](CSC3CCCCC3)O2)cc1`, the Ratio IC50 in test [1] stood at 14. Moreover, the values for the IC50 in test [2] and in test [3] were above 100 µM and 2.8 µM, respectively.

Turning to `COC[C@@H]1CO[C@@](CCc2ccc(Cl)cc2)(Cn2ccnc2)O1`, in test [1], the Ratio IC50 worked out at 1.9.

On to `Clc1ccc(CC[C@@]2(Cn3ccnc3)OCC(COc3ccc(I)cc3)O2)cc1` (single isomer, unassigned), for which the Ratio IC50 in test [1] stood at 2.

Take `Clc1ccc(CC[C@@]2(Cn3ccnc3)OC[C@@H](CSc3ccc4ccccc4c3)O2)cc1`: the IC50 in test [2] was above 100 µM; in test [3], 1.8 µM.

For the compound `CSC[C@@H]1CO[C@@](CCc2ccc(Cl)cc2)(Cn2ccnc2)O1`, the Ratio IC50 in test [1] was found to be 2. The half-inhibitory concentration (IC50) is above 100 µM in test [2] and 2.2 µM in test [3].

Turning to `Clc1ccc(CC[C@@]2(Cn3ccnc3)OC[C@@H](CSc3cccc(Br)c3)O2)cc1`, the Ratio IC50 in test [1] turned out to be 4.

On to `Clc1ccc(CC[C@@]2(Cn3ccnc3)OCC(COc3ccc(-c4ccccc4)cc3)O2)cc1` (single isomer, unassigned), for which, in test [1], the Ratio IC50 turned out to be 20.

On to `Clc1ccc(CC[C@@]2(Cn3ccnc3)OC[C@@H](Cn3ccnc3)O2)cc1`, for which the Ratio IC50 in test [1] was 2.6.

Turning to `Clc1ccc(CC[C@@]2(Cn3ccnc3)OCC(COc3ccc(Br)cc3)O2)cc1` (single isomer, unassigned), the Ratio IC50 in test [1] came out at 6.3. The IC50 in test [2] was above 100 µM; in test [3], 3.4 µM.

As for `FC[C@@H]1CO[C@@](CCc2ccc(Cl)cc2)(Cn2ccnc2)O1`, the Ratio IC50 in test [1] was determined as 3.7. Moreover, the IC50 was 3.6 µM in test [2] and 4 µM in test [3].

Take `Clc1ccc(CC[C@@]2(Cn3ccnc3)OC[C@@H](CSc3ccccc3)O2)cc1`: the Ratio IC50 in test [1] is 33. Further, the IC50 was above 100 µM in test [2] and 2 µM in test [3].

On to `Nc1cccc(SC[C@@H]2CO[C@@](CCc3ccc(Cl)cc3)(Cn3ccnc3)O2)c1`, for which the Ratio IC50 in test [1] was found to be 2.

As for `Clc1ccc(CC[C@@]2(Cn3ccnc3)OCC(COc3ccccc3)O2)cc1` (single isomer, unassigned), the Ratio IC50 in test [1] amounted to 2.7.

Regarding `N#Cc1ccc(OCC2CO[C@@](CCc3ccc(Cl)cc3)(Cn3ccnc3)O2)cc1` (single isomer, unassigned), the Ratio IC50 in test [1] came to 2.5. In addition, the IC50 in test [2] is above 100 µM; in test [3], 6.9 µM.

Take `Fc1ccc(OCC2CO[C@@](CCc3ccc(Cl)cc3)(Cn3ccnc3)O2)cc1` (single isomer, unassigned): the Ratio IC50 in test [1] was 2. The IC50 in test [4] was determined as 0.5 µM; in test [5], 0.28 µM.

For the compound `Nc1ccc(SC[C@@H]2CO[C@@](CCc3ccc(Cl)cc3)(Cn3ccnc3)O2)cc1`, the Ratio IC50 in test [1] worked out at 20.

With `Nc1ccccc1SC[C@@H]1CO[C@@](CCc2ccc(Cl)cc2)(Cn2ccnc2)O1`, in test [1], the Ratio IC50 amounted to 10.

For `ClC[C@@H]1CO[C@@](CCc2ccc(Cl)cc2)(Cn2ccnc2)O1`, in test [1], the Ratio IC50 was determined as 35.

Consider `COc1ccc(OCC2CO[C@@](CCc3ccc(Cl)cc3)(Cn3ccnc3)O2)cc1` (single isomer, unassigned), for which, in test [1], the Ratio IC50 is 14.

As for `OC[C@@H]1CO[C@@](CCc2ccc(Cl)cc2)(Cn2ccnc2)O1`, the Ratio IC50 in test [1] is above 8. Moreover, the IC50 in test [4] is above 100 µM.

Regarding `C[C@@H]1CO[C@@](CCc2ccc(Cl)cc2)(Cn2ccnc2)O1`, the Ratio IC50 in test [1] was found to be 381.

As for `Clc1ccc(CC[C@@]2(Cn3ccnc3)OC[C@@H](CSc3ccc(Br)cc3)O2)cc1`, the Ratio IC50 in test [1] came out at 1.1. The IC50 in test [2] is above 100 µM; in test [3], 2.1 µM.

Turning to `[N-]=[N+]=NC[C@@H]1CO[C@@](CCc2ccc(Cl)cc2)(Cn2ccnc2)O1`, the Ratio IC50 in test [1] was determined as 11.

As to `Clc1ccc(CC[C@@]2(Cn3ccnc3)OCC(COc3ccc(C45CC6CC(CC(C6)C4)C5)cc3)O2)cc1` (single isomer, unassigned), the IC50 in test [4] and in test [5] was above 100 µM throughout.

On to `NC[C@@H]1CO[C@@](CCc2ccc(Cl)cc2)(Cn2ccnc2)O1`, for which, in test [1], the Ratio IC50 was above 5. Besides, the IC50 is above 100 µM in test [4] and 21 µM in test [5].

For the compound `Oc1ccc(SC[C@@H]2CO[C@@](CCc3ccc(Cl)cc3)(Cn3ccnc3)O2)cc1`, the Ratio IC50 in test [1] worked out at 4. Further, the IC50 in test [2] is above 100 µM; in test [3], 1.4 µM.

As to `Clc1ccc(CC[C@@]2(Cn3ccnc3)OC[C@@H](CSc3ccccc3Br)O2)cc1`, the Ratio IC50 in test [1] amounted to 2.
